# In ChEMBL document CHEMBL4402514, “Norepinephrine-Transporter-Targeted and DNA-Co-Targeted Theranostic Guanidines” (J Med Chem, 2020):
# How the values were obtained:
# [1] = Half life in EMEM medium by HPLC analysis; format: physicochemical
# BE(2)-C [2] = experiment: Antiproliferative activity against human BE(2)-C cells assessed as intracellular concentration of 125I required to show 63% inhibition after 1 hr; format: cell-based
# Method in brief: (§1)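 BE(2)-C cells were treated for 1 h with several IDG concentrations, washed extensively, harvested with trypsin and replated for clonogenic assay. Cellular 125I uptake was measured per cell. D37 (63% kill) was estimated from survival versus extracellular concentration or intracellular content (mBq/cell). Values are average (std error).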
# BE(2)-C [3] = experiment: Antitumor activity against human BE(2)-C cells xenografted with NCR nu/nu mouse assessed as doubling time at 8.4 +/- 0.3 mBq administered intratumorally measured up to 14 days; format: functional
# Method in brief: (§2)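 Athymic Ncr nu/nu female and male mice bearing subcutaneous BE(2)-C xenografts were randomized by lottery into untreated control and treatment groups. Treatment was a single intratumor injection of 8.4 ± 0.3 MBq/mouse. Tumor volumes were followed to day 7 (controls) or day 14. Doubling times were calculated from day 0 to 7 and day 0 to 14. Values are average ± std err.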
# [4] = Drug uptake in human SK-N-SH cells assessed as level of 125I-incorporation into DNA after 1 hr and followed by compound washout with non-radioactive medium/PBS and measured immediately by gamma counting method relative to control; format: ADME, cell-based
# Method in brief: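 SK-N-SH cells exposed to the 125I-labelled guanidine for 1 h, then washed with nonradioactive medium and PBS. Cells were either processed at once (1 h) or given fresh nonradioactive medium and returned to the incubator for 23 h (24 h). Subcellular fractions (cytoplasm, DNA) were counted by γ-counter. Values are mean and SD, n ≥ 3.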
# [5] = target: T1, Sodium-dependent noradrenaline transporter (Homo sapiens, UniProt P23975); experiment: Substrate activity at NET in human SK-N-SH cells assessed as inhibition of drug uptake by measuring MIBG IC50 incubated for 1 hr in presence of nonradioactive MIBG by gamma counting method; format: cell-based
# Method in brief: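 Exponentially growing SK-N-SH monolayers (endogenous NET) were exposed for 1 h to 125I-labelled guanidine plus nonradioactive MIBG over a range of concentrations. Cell-associated 125I was counted in a γ-counter, and the MIBG IC50 was estimated.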
# SK-N-SH [6] = experiment: Anticlonogenic activity against human SK-N-SH cells assessed as number of colonies at 40 +/- 0.5 kBq/mL kBq/mL after 24 hr by crystal violet staining based assay; format: functional
# Method in brief: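 SK-N-SH cells exposed for 1 h to 125I-MIBG (39.3 ± 0.3 kBq/mL extracellular) or IDG (40 ± 0.5 kBq/mL). For the 1 h group, cells were washed with nonradioactive medium and PBS, harvested with trypsin and replated for the clonogenic assay. For the 24 h group, cells were washed, given fresh nonradioactive medium and incubated a further 23 h before plating. Colonies were counted.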
# SK-N-SH [7] = experiment: Antiproliferative activity against human SK-N-SH cells assessed as cell viability at 180 kBa/ml after 24 hrs by trypan blue assay relative to control; format: functional
# Method in brief: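 Cell survival was scored by trypan blue exclusion 24 h after exposing SK-N-SH cells to radioiodinated guanidine at varied extracellular concentrations. Values are average (n ≥ 3) ± SD.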
# [8] = target: T1, Sodium-dependent noradrenaline transporter; experiment: Substrate activity at NET in human BE(2)-C cells assessed as inhibition of drug uptake by measuring MIBG IC50 incubated for 1 hr in presence of nonradioactive MIBG by gamma counting method; format: cell-based
# [9] = Drug level in human SK-N-SH cells DNA at 40 +/- 0.5 kBq/mL after 1 hr and followed by compound washout with non-radioactive medium/PBS and measured immediately by gamma counting method relative to control; format: ADME, cell-based
# Method in brief: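 SK-N-SH cells were exposed 1 h to 125I compound (≈39–40 kBq/mL), then washed with nonradioactive medium and PBS. Cells were processed immediately (1 h) or re-incubated in fresh medium for 23 h (24 h). Cytoplasmic, nuclear and DNA fractions were gamma-counted.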
# [10] = Drug uptake in human BE(2)-C cells assessed as level of 125I-incorporation into DNA after 1 hr and followed by compound washout with non-radioactive medium/PBS and measured immediately by gamma counting method relative to control; format: ADME, cell-based
# Method in brief: (§3)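 BE(2)-C cells were treated with radioiodinated guanidine for 1 h, washed with nonradioactive medium and PBS. They were processed immediately or returned to the incubator for a further 23 h. 125I in the DNA fraction was gamma-counted. Values are average (n ≥ 3) ± SD.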
# [11] = Dissociation constant, pKa of compound; format: physicochemical
# [12] = Drug uptake in human BE(2)-C cells assessed as level of 125I-incorporation into DNA incubated 1 hr followed by compound washout with non-radioactive medium/PBS and measured after 23 hrs by gamma counting method relative to control; format: ADME, cell-based; method in brief: as §3
# [13] = Stability in human SK-N-SH cells assessed as parent compound level after 24 hrs by HPLC analysis; format: ADME, cell-based; conditions: read-out: Stability
# Method in brief: (§4)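 The compound was incubated 24 h in cell culture medium without cells or with SK-N-SH cells. Intact compound and 125IUdR catabolite were quantified by radio-HPLC on a C18 column at 0.8 mL/min, with a 0–95% CH3CN gradient over 50 min and 95% for 20 min.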
# [14] = Half life in human serum by HPLC analysis; format: ADME, cell-free
# Method in brief: (§5)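 Radioiodinated guanidines were incubated in mouse, human or pig serum and analyzed by radio-HPLC on a C18 column at 0.8 mL/min. The gradient was 0–95% CH3CN over 50 min, then 95% for 20 min. Intact compound was fitted to monoexponential degradation to give half-life. Values are average ± std err.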
# [15] = Partition coefficient, logP of compound; format: physicochemical; conditions: octanol/water
# [16] = Drug level in tumor of NCR nu/nu mouse xenografted with human BE(2)-C cells at 0.83 +/- 0.09 MBq administered intratumorally pretreated with 18 umol of BNPP after 24 hrs by gamma counting analysis; format: ADME, tissue-based, Neoplasm; conditions: in vivo, other
# Method in brief: (§6)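 BE(2)-C xenograft-bearing nude mice were pre-injected with the carboxylesterase inhibitor bis-para-nitrophenylphosphate (9 or 18 μmol). They then received intratumor IDG. Tumor %ID/g was determined at 24 h.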
# BE(2)-C [17] = experiment: Antiproliferative activity against human BE(2)-C cells assessed as extracellular concentration of 125I required to show 63% inhibition after 1 hr; format: cell-based; method in brief: as §1
# [18] = Stability in human serum assessed as intact compound level after 60 mins by HPLC analysis; format: ADME, cell-free; conditions: read-out: Stability; method in brief: as §5
# [19] = Drug level in tumor of NCR nu/nu mouse xenografted with human BE(2)-C cells at 0.83 +/- 0.09 MBq administered intratumorally pretreated with 9 umol of BNPP after 24 hrs by gamma counting analysis; format: ADME, tissue-based, Neoplasm; conditions: in vivo, other; method in brief: as §6
# SK-N-SH [20] = experiment: Anticlonogenic activity against human SK-N-SH cells assessed as inhibition of reproductive integrity at 35 kBq/mL after 14 days by crystal violet staining based assay relative to control; format: functional; set-up: scale not given: the % may be the effect or the level left
# Method in brief: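 SK-N-SH cells exposed to 125I guanidine for 24 h, then harvested, replated at 500 live cells/flask and grown in nonradioactive medium for 14 days (up to 21 days at the highest levels). Colonies were stained with crystal violet and counted. Values are average (n ≥ 3) ± SD.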
# [21] = Stability in EMEM medium assessed as intact compound level incubated for 24 hrs by HPLC analysis; format: physicochemical; conditions: read-out: Stability; method in brief: as §4
# BE(2)-C [22] = experiment: Antitumor activity against human BE(2)-C cells xenografted with NCR nu/nu mouse assessed as tumor volume at 8.4 +/- 0.3 mBq administered intratumorally after 14 days (reference value: […]); format: functional; method in brief: as §2
# T1 sequence (P23975 whole entry): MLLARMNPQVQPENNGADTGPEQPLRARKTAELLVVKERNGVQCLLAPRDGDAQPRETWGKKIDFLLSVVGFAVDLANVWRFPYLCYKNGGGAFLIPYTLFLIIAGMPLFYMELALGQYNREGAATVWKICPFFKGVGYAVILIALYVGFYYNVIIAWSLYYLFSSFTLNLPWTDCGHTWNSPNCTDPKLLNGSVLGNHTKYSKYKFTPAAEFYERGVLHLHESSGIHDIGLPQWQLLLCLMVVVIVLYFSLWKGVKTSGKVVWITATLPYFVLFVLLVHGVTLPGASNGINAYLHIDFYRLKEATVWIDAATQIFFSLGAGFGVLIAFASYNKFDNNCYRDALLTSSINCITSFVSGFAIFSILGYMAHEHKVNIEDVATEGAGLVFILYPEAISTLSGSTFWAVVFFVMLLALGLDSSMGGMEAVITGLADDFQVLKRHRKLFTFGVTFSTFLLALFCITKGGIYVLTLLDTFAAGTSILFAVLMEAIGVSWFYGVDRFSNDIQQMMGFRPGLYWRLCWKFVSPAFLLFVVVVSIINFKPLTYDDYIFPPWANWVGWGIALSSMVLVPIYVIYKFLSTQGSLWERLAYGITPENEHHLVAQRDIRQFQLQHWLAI
compound,measurement,setting,value
N=C(N)NCCCCCC(=O)O[C@H]1C[C@H](n2cc([125I])c(=O)[nH]c2=O)O[C@@H]1CO,half-life,[1],110 h
same,Activity,BE(2)-C [2],0.91 mBq
same,Time,BE(2)-C [3],5.3 days
same,Drug uptake,[4],81%
same,IC50,[5],76.2 µM
same,Activity,SK-N-SH [6],97
same,Activity,SK-N-SH [7],60%
same,IC50,[8],8.2 µM
same,Drug uptake,[9],70 to 80%
same,Drug uptake,[10],93%
same,pKa,[11],12.1
same,Drug uptake,[12],99%
same,remaining at 24 h,[13],33%
same,half-life,[14],2.28 h
same,logP,[15],-0.2
same,Drug uptake,[16],1.66 % ID/g
same,Activity,BE(2)-C [17],398 kBq/ml
same,remaining at 1 h,[18],62.4%
same,Drug uptake,[19],1.63 % ID/g
same,Activity,SK-N-SH [20],>90%
same,remaining at 24 h,[21],86%
same,Activity,BE(2)-C [22],2.55 cm3
